ChEMBL document CHEMBL2429740, “The synthesis and SAR study of phenylalanine-derived (Z)-5-arylmethylidene rhodanines as anti-methicillin-resistant Staphylococcus aureus (MRSA) compounds” (2013)
In brackets after ≈: the same amount, converted by molar mass.

Tests used:
Type in all cases: functional
[1] = test system: Staphylococcus aureus; assay: Antibacterial activity against methicillin-resistant Staphylococcus aureus ATCC BAA-39 by microdilution technique
[2] = test system: Staphylococcus aureus; assay: Antibacterial activity against methicillin-resistant Staphylococcus aureus ATCC 700698 by microdilution technique
[3] = test system: Staphylococcus aureus; assay: Antibacterial activity against methicillin-resistant Staphylococcus aureus CA ATCC BAA-1680 by microdilution technique
[4] = test system: Staphylococcus aureus; assay: Antibacterial activity against methicillin-resistant Staphylococcus aureus ATCC 34404 by microdilution technique
[5] = test system: Staphylococcus aureus; assay: Antibacterial activity against methicillin-resistant Staphylococcus aureus ST239 HS770 by microdilution technique
[6] = test system: Staphylococcus aureus; assay: Antibacterial activity against methicillin-resistant Staphylococcus aureus ATCC 700787 by microdilution technique
[7] = test system: Staphylococcus aureus; assay: Ratio of MIC for methicillin-resistant Staphylococcus aureus CA ATCC BAA-1680 in absence of 10% FBS to MIC for methicillin-resistant Staphylococcus aureus CA ATCC BAA-1680 in presence of 10% FBS
How it was run: (§1)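 MIC determined by the same turbidity-based microdilution method, once in standard medium and once in medium with 10% fetal serum added, to probe serum protein binding. The ratio is the MIC without serum over the MIC with serum, for each strain.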

[8] = test system: Staphylococcus aureus; assay: Ratio of MIC for methicillin-resistant Staphylococcus aureus ATCC 700698 in absence of 10% FBS to MIC for methicillin-resistant Staphylococcus aureus ATCC 700698 in presence of 10% FBS; how it was run: as §1
[9] = test system: Staphylococcus aureus; assay: Ratio of MIC for methicillin-resistant Staphylococcus aureus ATCC 34404 in absence of 10% FBS to MIC for methicillin-resistant Staphylococcus aureus ATCC 34404 in presence of 10% FBS; how it was run: as §1
[10] = test system: Staphylococcus aureus; assay: Ratio of MIC for methicillin-resistant Staphylococcus aureus ST239 HS770 in absence of 10% FBS to MIC for methicillin-resistant Staphylococcus aureus ST239 HS770 in presence of 10% FBS; how it was run: as §1
[11] = test system: Staphylococcus aureus; assay: Ratio of MIC for methicillin-resistant Staphylococcus aureus ATCC 700787 in absence of 10% FBS to MIC for methicillin-resistant Staphylococcus aureus ATCC 700787 in presence of 10% FBS; how it was run: as §1
[12] = test system: Staphylococcus aureus; assay: Ratio of MIC for methicillin-resistant Staphylococcus aureus ATCC BAA-39 in absence of 10% FBS to MIC for methicillin-resistant Staphylococcus aureus ATCC BAA-39 in presence of 10% FBS; how it was run: as §1

Structure (SMILES)	MIC [1]	MIC [2]	MIC [3]	MIC [4]	MIC [5]	MIC [6]	Ratio [7]	Ratio [8]	Ratio [9]	Ratio [10]	Ratio [11]	Ratio [12]
O=C(O)[C@H](Cc1ccccc1)N1C(=O)/C(=C/c2ccccc2OCCc2ccccc2)SC1=S	15.6 µg/mL (≈ 31.9 µM)	7.8 µg/mL (≈ 15.9 µM)	7.8 µg/mL (≈ 15.9 µM)	15.6 µg/mL (≈ 31.9 µM)	15.6 µg/mL (≈ 31.9 µM)	15.6 µg/mL (≈ 31.9 µM)	–	–	–	–	–	–
O=C(O)[C@H](Cc1ccccc1)N1C(=O)/C(=C/c2ccccc2Oc2ccccc2)SC1=S	3.9 µg/mL (≈ 8.45 µM)	1.95 µg/mL (≈ 4.22 µM)	1.95 µg/mL (≈ 4.22 µM)	1.95 µg/mL (≈ 4.22 µM)	–	1.95 µg/mL (≈ 4.22 µM)	–	–	–	–	–	–
O=C(O)[C@H](Cc1ccccc1)N1C(=O)/C(=C/c2ccc(Oc3ccccc3)cc2)SC1=S	3.9 µg/mL (≈ 8.45 µM)	1.95 µg/mL (≈ 4.22 µM)	1.95 µg/mL (≈ 4.22 µM)	1.95 µg/mL (≈ 4.22 µM)	7.8 µg/mL (≈ 16.9 µM)	7.8 µg/mL (≈ 16.9 µM)	–	–	–	–	–	–
O=C(O)[C@@H](Cc1ccccc1)N1C(=O)/C(=C/c2cccc(Oc3ccccc3)c2)SC1=S	3.9 µg/mL (≈ 8.45 µM)	1.95 µg/mL (≈ 4.22 µM)	1.95 µg/mL (≈ 4.22 µM)	3.9 µg/mL (≈ 8.45 µM)	3.9 µg/mL (≈ 8.45 µM)	3.9 µg/mL (≈ 8.45 µM)	–	–	–	–	–	–
O=C(O)[C@H](Cc1ccccc1)N1C(=O)/C(=C/c2cccc(Cc3ccccc3)c2)SC1=S	1.95 µg/mL (≈ 4.24 µM)	3.9 µg/mL (≈ 8.49 µM)	1.95 µg/mL (≈ 4.24 µM)	1.95 µg/mL (≈ 4.24 µM)	–	3.9 µg/mL (≈ 8.49 µM)	–	–	–	–	–	–
O=C(O)[C@H](Cc1ccccc1)N1C(=O)/C(=C/c2cccc(Oc3cccc(Cl)c3)c2)SC1=S	15.6 µg/mL (≈ 31.5 µM)	15.6 µg/mL (≈ 31.5 µM)	15.6 µg/mL (≈ 31.5 µM)	15.6 µg/mL (≈ 31.5 µM)	–	15.6 µg/mL (≈ 31.5 µM)	–	–	–	–	–	–
O=C(O)c1cn(C2CC2)c2cc(N3CCNCC3)c(F)cc2c1=O [CIPROFLOXACIN]	–	–	–	≤ 0.48 µg/mL	62.5 µg/mL (≈ 189 µM)	62.5 µg/mL (≈ 189 µM)	–	–	–	–	–	–
CN[C@H](CC(C)C)C(=O)N[C@H]1C(=O)N[C@@H](CC(N)=O)C(=O)N[C@H]2C(=O)N[C@H]3C(=O)N[C@H](C(=O)N[C@H](C(=O)O)c4cc(O)cc(O)c4-c4cc3ccc4O)[C@H](O)c3ccc(c(Cl)c3)Oc3cc2cc(c3O[C@@H]2O[C@H](CO)[C@@H](O)[C@H](O)[C@H]2O[C@H]2C[C@](C)(N)[C@H](O)[C@H](C)O2)Oc2ccc(cc2Cl)[C@H]1O [VANCOMYCIN]	≤ 0.48 µg/mL	≤ 0.48 µg/mL	≤ 0.48 µg/mL	≤ 0.48 µg/mL	≤ 0.48 µg/mL	1.95 µg/mL (≈ 1.35 µM)	–	–	–	–	–	–
O=C(O)[C@H](Cc1ccccc1)N1C(=O)/C(=C/c2cccc(OCc3ccccc3)c2)SC1=S	1.95 µg/mL (≈ 4.1 µM)	3.9 µg/mL (≈ 8.2 µM)	1.95 µg/mL (≈ 4.1 µM)	1.95 µg/mL (≈ 4.1 µM)	1.95 µg/mL (≈ 4.1 µM)	3.9 µg/mL (≈ 8.2 µM)	–	–	–	–	–	–
O=C(O)[C@H](Cc1ccccc1)N1C(=O)/C(=C/c2ccccc2-c2ccccc2)SC1=S	7.8 µg/mL (≈ 17.5 µM)	15.6 µg/mL (≈ 35 µM)	7.8 µg/mL (≈ 17.5 µM)	7.8 µg/mL (≈ 17.5 µM)	7.8 µg/mL (≈ 17.5 µM)	15.6 µg/mL (≈ 35 µM)	–	–	–	–	–	–
O=C(O)[C@H](Cc1ccccc1)N1C(=O)/C(=C/c2cccc(-c3cncnc3)c2)SC1=S	125 µg/mL (≈ 279 µM)	125 µg/mL (≈ 279 µM)	125 µg/mL (≈ 279 µM)	125 µg/mL (≈ 279 µM)	125 µg/mL (≈ 279 µM)	125 µg/mL (≈ 279 µM)	–	–	–	–	–	–
O=C(O)[C@@H](Cc1ccccc1)N1C(=O)/C(=C/c2cccc(Oc3cccc(Cl)c3)c2)SC1=S	1.95 µg/mL (≈ 3.93 µM)	3.9 µg/mL (≈ 7.86 µM)	1.95 µg/mL (≈ 3.93 µM)	0.98 µg/mL (≈ 1.98 µM)	1.95 µg/mL (≈ 3.93 µM)	3.9 µg/mL (≈ 7.86 µM)	2	2	2	2	2	2
O=C(O)[C@H](Cc1ccccc1)N1C(=O)/C(=C/c2cccc(OCC3CC3)c2)SC1=S	15.6 µg/mL (≈ 35.5 µM)	15.6 µg/mL (≈ 35.5 µM)	15.6 µg/mL (≈ 35.5 µM)	15.6 µg/mL (≈ 35.5 µM)	15.6 µg/mL (≈ 35.5 µM)	15.6 µg/mL (≈ 35.5 µM)	–	–	–	–	–	–
O=C(O)[C@H](Cc1ccccc1)N1C(=O)/C(=C/c2cccc(-c3ccc(Cl)c(Cl)c3)c2)SC1=S	3.9 µg/mL (≈ 7.58 µM)	7.8 µg/mL (≈ 15.2 µM)	7.8 µg/mL (≈ 15.2 µM)	3.9 µg/mL (≈ 7.58 µM)	1.95 µg/mL (≈ 3.79 µM)	3.9 µg/mL (≈ 7.58 µM)	–	–	–	–	–	–
O=C(O)[C@H](Cc1ccccc1)N1C(=O)/C(=C/c2cccc(Oc3ccc(Cl)cc3)c2)SC1=S	7.8 µg/mL (≈ 15.7 µM)	7.8 µg/mL (≈ 15.7 µM)	15.6 µg/mL (≈ 31.5 µM)	7.8 µg/mL (≈ 15.7 µM)	–	15.6 µg/mL (≈ 31.5 µM)	–	–	–	–	–	–
